From PubChem
PAD4 inh: inhibitors of human PAD4; Q9UM07; inhibition, % at 6.36 µM; recombinant PAD4, RCA probe fluorescence polarization; AID 485272; 330,000 tested, 0.41% active;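 active = percent inhibition above a cutoff equal to the mean of all tested compounds plus 3 SD, cut at about 15% in these data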;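 also: 0% = PAD4 with RCA probe and DMSO and 100% = probe without PAD4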
Apaf-1 inh: blocks human Apaf-1 apoptosome activity; O14727; reconstituted apoptosome caspase-3 activity, DEVD-Rh110 fluorescence; inhibition, % at 20 µM; 330,000 tested, 0.71% active; AID 489030; active = inhibition of at least 40% at 20 µM;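 also: plate controls were DMSO wells for no effect and DEVD-CHO caspase inhibitor wells for full effect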
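Material: cell-free apoptosome with Apaf-1, procaspase-3 and caspase-9; Buffer or medium: Hepes pH 7.5 with detergent and BSA; Reagent: cytochrome c trigger plus (Z-DEVD)2-Rh110 caspase-3 substrate; Times: compound with Apaf-1, dATP, procaspase-3 30 min, then 50 min reaction, room temperature; Technique: Rh110 fluorescence intensity.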
JMJD2C inh: blocks human GASC-1 demethylase activity | Q9H3R0 | GST-JMJD2C(1-420) H3K9me3 demethylation, DELFIA europium | inhibition, % at 2.35 µM | 330,000 tested, 0.069% active | AID 2099;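 active = more than half of a compound's replicate wells show inhibition beyond 50%, single wells judged on their own value; inconclusive = some, but no more than half, of replicates pass 50% inhibition; inactive = no replicate passes 50% inhibition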;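 also: signal counts dimethyl H3K9 product captured on neutravidin plate; 0% = median of DMSO wells and 100% = 0.3 times that DMSO median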
Target sequence (Q9H3R0 1-420 limits assumed): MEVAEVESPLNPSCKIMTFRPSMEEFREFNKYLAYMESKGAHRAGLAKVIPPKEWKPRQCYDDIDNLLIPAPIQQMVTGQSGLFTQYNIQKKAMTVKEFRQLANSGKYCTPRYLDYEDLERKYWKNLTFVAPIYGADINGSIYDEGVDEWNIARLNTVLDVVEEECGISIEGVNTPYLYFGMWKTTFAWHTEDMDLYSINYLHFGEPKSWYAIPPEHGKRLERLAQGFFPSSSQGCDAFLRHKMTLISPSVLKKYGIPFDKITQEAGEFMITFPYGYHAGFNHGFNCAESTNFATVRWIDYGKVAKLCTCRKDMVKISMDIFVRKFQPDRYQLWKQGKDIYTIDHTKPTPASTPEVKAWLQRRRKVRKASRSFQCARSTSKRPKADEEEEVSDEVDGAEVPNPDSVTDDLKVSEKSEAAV
UBC9 SUMO inh: blocks human SUMOylation mediated by UBC9 | inhibition, % at 35 µM | 290,000 tested, 0.36% active | AID 2006 | HTRF SUMOylation assay, SAE1/SAE2 + UBC9, in vitro; in the data active = inhibition above about 50%, passing the limit was not always enough; inconclusive = no clear call, values can overlap the other calls
Target sequence (P63279 whole entry, looked up): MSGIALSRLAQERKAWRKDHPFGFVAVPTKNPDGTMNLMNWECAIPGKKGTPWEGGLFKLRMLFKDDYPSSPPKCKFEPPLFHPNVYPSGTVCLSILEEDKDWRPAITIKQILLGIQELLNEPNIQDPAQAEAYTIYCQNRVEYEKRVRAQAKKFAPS
GSTO1 inh: GSTO1 inhibition, counter-screen for RBBP9 inhibitors; inhibition, % at 5.96 µM; AID 1974; P78417; recombinant GSTO1, activity-based probe fluorescence polarization; 300,000 tested, 1.1% active;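 active = inhibition above the campaign mean inhibition plus 3 SD, cut at about 35% in these data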;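 also: 0% = GSTO1-1 with DMSO and 100% = wells lacking GSTO1-1 enzyme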
TDP2 inh: blocks human TDP2 phosphodiesterase activity. O95551. recombinant TDP2, T5PNP hydrolysis, p-nitrophenol absorbance 415 nm. inhibition, % at 12.8 µM. 370,000 tested, 0.34% active. AID 720702;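 active = inhibition above the mean of all tested compounds plus 3 SD, set per campaign, cut at about 25% in these data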;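 also: 0% = DMSO with enzyme and 100% = buffer with substrate but no TDP2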
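Assay system: Recombinant human TDP2 | Quantity: 120 nM TDP2 per well | Incubation: 2 h at 37 °C | Signal: Epi absorbance | Evaluation: Percent inhibition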
* marks the source's active call; other numbers are inactive results; ? = inconclusive; nt = not tested or not shown. A selection: hits, their analogues and other compounds. The true share with any hit is near 1.6%.

SMILES	PAD4 inh	Apaf-1 inh	JMJD2C inh	UBC9 SUMO inh	GSTO1 inh	TDP2 inh
Cc1cccc(C)c1N1C(=O)[C@@H]2C(c3ccccc3Cl)=NO[C@@H]2C1=O	-1	5	1	-10	7	5
CCCCNS(=O)(=O)/C=C/c1cc(C)ccc1CNC(=O)OC(C)(C)C	nt	nt	nt	nt	nt	-2
COc1cc(NC(=O)c2ccccn2)ccc1NC(=O)c1ccccc1Cl	nt	nt	nt	nt	nt	-16
NC(=O)c1sc2nc(-c3ccco3)ccc2c1N	-8	-5	0	76*	2	7
CN(C)CCNS(=O)(=O)c1ccc2c3c(cccc13)C(=O)N2	4	6	4	53*	4	4
CC1(C)c2ccccc2-c2nc3ccccc3cc2C1N1CCOCC1 (stereo not drawn)	nt	nt	nt	nt	nt	-20
CCCN(CC(=O)Nc1ccccc1OC)C(=O)c1cc(S(=O)(=O)NCc2ccccc2)ccc1C	-3	62*	8	9	-3	-5
Fc1ccc(C2Nc3cccc4cccc(c34)N2)cc1	-2	22	-4	-12	37*	5
Cc1nc2ccccc2n1/N=C/c1ccc([N+](=O)[O-])o1	-6	-18	0	nt	37*	6
S=C(NCc1ccc(Cl)cc1)OC1CCC12CCC(c1ccccc1)CC2 (stereo not drawn)	nt	nt	nt	nt	nt	8
COC(=O)[C@@H](CC(C)C)CP(=O)(OC)[C@@H](C)NC(=O)OCc1ccccc1 (stereo partly drawn)	nt	nt	nt	nt	nt	-1
Cc1ccc(-c2cc(-c3ccco3)c(C#N)c(=O)[nH]2)cc1	-5	-3	24	62*	16	-1
COc1nc(Nc2cccc(C(F)(F)F)c2)nc(OC)n1	-4	0	10	22	0	-15
O=c1c2ccccc2nc(/C=C/c2cccnc2)n1Cc1ccccc1	nt	nt	-17	82*	nt	6
COC/C=C/C1=CC2=CC(=O)C(C)(OC(=O)c3cnc4ccccc4n3)C(=O)C2=CN1CCc1ccccn1 (stereo not drawn)	34*	26	0	nt	-12	nt
COc1cc2c(cc1NC(=O)CSc1nnc(COc3ccccc3)n1Cc1ccco1)oc1ccccc12	nt	nt	nt	nt	nt	-5
C#CCOCCOCCOCCNc1nc(N2CCN(C(=O)Cn3cc(CCCN=C(N)N)nn3)CC2)nc(N2CCN(C(=O)[C@H](Cc3ccc(O)cc3)n3cc(CCO)nn3)CC2)n1	nt	nt	nt	nt	nt	-8
CCOC(=O)[C@@]12CCCC3=C1N(CCC3)C(=O)[C@H]2CC(=O)NCc1ccc(C)o1	nt	nt	nt	nt	nt	6
COc1ccc(Br)cc1CN(C)CC(=O)NCc1ccc(F)cc1	-1	11	53*	2	-5	19
O=C(Nc1c(-c2ccc(C(F)(F)F)cc2)nc2ncccn12)C1CC1	nt	nt	nt	nt	nt	5
COc1ccc(S[C@]2(C(=O)N3CCOCC3)CC(=O)N(c3ccc(OC)cc3)[C@@H]2c2ccc(OC)cc2)cc1	nt	nt	nt	nt	nt	-13
CC(=O)Oc1cc2c(cc1OC(C)=O)C(=O)CCCC2	nt	nt	nt	nt	nt	3
CCc1nnc(NC(=O)CSc2nnc(-c3ccco3)n2C)s1	0	-9	2	14	6	-7
O=C(/C=C/c1ccc(O)c(O)c1)OC(Cc1ccc(O)c(O)c1)C(=O)O (stereo not drawn)	5	0	?	19	55*	7
Cc1ccc(C(C[N+](=O)[O-])c2c(-c3ccccc3O)[nH][nH]c2=O)cc1 (stereo not drawn)	-6	32	2	1	35*	-3
SMILES	PAD4 inh	Apaf-1 inh	JMJD2C inh	UBC9 SUMO inh	GSTO1 inh	TDP2 inh
COc1ccc(N2CCN(C(=O)CSc3nnc(-c4ccco4)n3C)CC2)cc1	5	7	64*	19	7	0
COc1cc2c(cc1OC)CN(C(=O)CSc1ccc(F)cc1)CC2	6	0	15	nt	nt	8
N#Cc1cc2c(nc1SCC(=O)Nc1sc3c(c1C#N)CCC3)CCC2	4	8	29	-7	17	-19
O=[N+]([O-])c1ccc(N=Nc2c(Cl)cc(O)cc2Cl)cc1	16*	nt	-2	10	57*	-14
Cn1cnnc1SCC(=O)Nc1cc(S(=O)(=O)N2CCCCC2)ccc1Cl	0	-9	9	14	2	7
Cn1nc(-c2ccc(Cl)cc2)c2cc(C(=O)NCCCN3CCCC3)sc21	-2	49*	-10	14	-1	3
N#CC(C#N)=C(N)/C(C#N)=C/c1cc(O)c(O)c(O)c1	-5	8	nt	nt	64*	-4
COc1ccccc1C(=O)Nc1sc2c(c1C(=O)NCc1ccco1)CCCC2	1	3	-2	61*	0	-18
COc1ccc(C=Nn2c(-c3n[nH]c4c3CCC4)n[nH]c2=S)cc1OCc1ccccc1	nt	nt	nt	nt	nt	-4
O=C1C2C3C=CC(C3)C2C(=O)N1CNc1ccc(O)cc1 (stereo not drawn)	33*	94*	-2	80	93*	nt
c1nc(NCc2ccc3c(c2)OCO3)c2cc(-c3ccc4c(c3)OCCO4)ccc2n1	-2	21	nt	nt	nt	3
CCCN(CCC)c1nc(N)c(C#N)c(CC#N)c1C#N	0	-3	-1	3	-3	nt
CC(NC(=O)CSc1nnc(COc2ccccc2)o1)c1ccccc1 (stereo not drawn)	3	3	-23	13	-4	4
O=C(c1ccccc1)[C@@H]1[C@@H](C(=O)c2ccc(F)cc2)[C@@]2(C(=O)Nc3ccccc32)[C@H]2c3ccccc3C=CN12	-23	64*	-20	11	-3	10
Cc1cc(/C=C\c2ccc3cc(N(C)C)ccc3[n+]2C)c(C)n1-c1ccccc1	-101	43*	nt	nt	-54	nt
Cc1cc(=O)n2c3c(c4c(cc13)c(CN(C)C)cc(=O)n4C)OC2	nt	nt	nt	nt	nt	86*
CN(CC#CC1=CCCCC1)/C(N)=N/C(=O)OCc1ccccc1	nt	nt	nt	nt	nt	0
Cc1c(C)n(Cc2ccc(-c3ccccc3C(=O)O)cc2)c2ccc(C(=O)N[C@@H](C)c3ccc([N+](=O)[O-])cc3)cc12	nt	nt	nt	nt	nt	3
CCOCCOc1cc(NCc2ccccc2)c2ncn(C(C)C)c2c1	nt	nt	nt	nt	nt	22
O=C(/C=C/c1cc[n+](CC(=O)c2ccc3cccc4c3c2CC4)cc1)c1ccc2cccc3c2c1CC3	-6	59*	4	32	25	nt
COC(=O)[C@]12C[C@H](CC(=O)NCc3cccc4ccccc34)C(=O)N(Cc3ccco3)C1=C[C@H](C1CCCC1)O[C@@H]2C	nt	nt	nt	nt	nt	-5
Cc1cc(NC(=O)c2ccc(Cl)cc2Cl)n(CCC#N)n1	-5	4	11	15	-2	-2
O=C(N/N=C/c1ccc(Cl)c([N+](=O)[O-])c1)c1cc(-c2ccc3c4c(cccc24)CC3)n[nH]1	2	-8	3	51*	-6	9
CC1CCCCC1NC(=O)NC(=O)COC(=O)c1nccnc1N (stereo not drawn)	-5	-6	-5	nt	nt	-16
Cc1ccccc1NC(=O)c1ccc(N/N=C/c2ccccc2O)c([N+](=O)[O-])c1	4	-2	-1	57*	-2	3
